Screens (PubChem)
Most compounds without a hit are left out; they make up all but 1.8% or so of the library.
Thrombin inh: human alpha-thrombin inhibitors, primary screen, counter-screen for coagulation protease inhibitor project, biochemical, 1536-well, fluorogenic AMC substrate; 220,000 tested, 0.26% active; AID 1046, 2008; Prothrombin (Homo sapiens), P00734; inhibition, % at 5 µM; Boc-VPR-AMC fluorogenic substrate cleavage;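 active = inhibition at or above 40%; inactive = inhibition below 40%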;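 note: 0% = enzyme with no compound and 100% = wells without enzyme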
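Material: human alpha-thrombin enzyme / Medium: pH 7.5 Tris (50 mM) with NaCl 150 mM, Tween 20 0.05% / Compound: single-point dosing at 5 µM, 0.2% DMSO / Incubation: enzyme reaction carried out at room temperature / Detection: AMC fluorescence, 355/460 nm / Read-out basis: percent inhibition scaled between no-compound controls and no-enzyme blanks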
hK5 inh: human KLK5 protease inhibitors, primary screen, biochemical, 1536-well | 210,000 tested, 0.59% active | inhibition, % at 5 µM | recombinant hK5, fluorogenic AMC substrate cleavage | Kallikrein-5 (Homo sapiens), Q9Y337;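 active = inhibition of 40% or more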;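 note: 0% = enzyme controls without compound and 100% = no-enzyme blanks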
Wee1 degr inh: Wee1 degradation inhibitors, primary screen, cell-based, HeLa, Wee1K328M-luciferase, luminescence | Wee1-like protein kinase (Homo sapiens), P30291 | HeLa Luc-Wee1K328M stability; 100% = proteasome inhibitor MG132 effect | reporter increase, % at 5 µM | 220,000 tested, 1.2% active;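 active = activation above the mean of all tested compounds plus 3 SD, set per screening run, cut at about 8.8% in these data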;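 note: cells exposed to compound for 20 h before luminescence read; 0% = DMSO alone and 100% = MG132 at 30 µM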
FXIIa inh 1536: human FXIIa protease inhibitors, primary screen, biochemical, 1536-well; Coagulation factor XII (Homo sapiens), P00748; purified FXIIa, Boc-QGR-AMC fluorogenic substrate, 2 h; inhibition, % at 5 µM; 220,000 tested, 0.3% active; in the data active = inhibition above about 40%;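 note: 0% = enzyme with no compound and 100% = blank without enzyme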
Target sequence (P00748 20-372 limits assumed): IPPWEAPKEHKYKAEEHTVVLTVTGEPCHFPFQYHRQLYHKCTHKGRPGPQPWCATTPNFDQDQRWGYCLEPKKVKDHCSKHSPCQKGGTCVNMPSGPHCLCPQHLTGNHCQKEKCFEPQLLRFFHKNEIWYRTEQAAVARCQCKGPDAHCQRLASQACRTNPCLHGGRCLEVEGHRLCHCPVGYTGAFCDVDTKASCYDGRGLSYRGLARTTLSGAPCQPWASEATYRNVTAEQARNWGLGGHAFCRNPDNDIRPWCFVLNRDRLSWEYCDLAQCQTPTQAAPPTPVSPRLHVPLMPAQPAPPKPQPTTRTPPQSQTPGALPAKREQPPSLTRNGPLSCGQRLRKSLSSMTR
Target sequence (P00748 373-615 limits assumed): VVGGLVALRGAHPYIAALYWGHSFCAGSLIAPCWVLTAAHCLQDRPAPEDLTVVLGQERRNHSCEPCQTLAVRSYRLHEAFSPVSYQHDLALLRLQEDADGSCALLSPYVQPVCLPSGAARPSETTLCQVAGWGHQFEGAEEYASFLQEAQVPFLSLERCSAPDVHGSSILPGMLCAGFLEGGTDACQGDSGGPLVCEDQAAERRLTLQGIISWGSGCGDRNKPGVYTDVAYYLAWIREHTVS
FXIa inh: human FXIa protease inhibitors, primary screen, biochemical, 1536-well. 220,000 tested, 0.14% active. AID 798, 2007. Coagulation factor XI (Homo sapiens), P03951. purified FXIa, Boc-Glu-Ala-Arg-AMC fluorogenic substrate. inhibition, % at 5 µM;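 active = inhibition of at least 40%; inactive = inhibition below 40%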;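 note: fluorescence of freed AMC excited at 355 nm; 0% = enzyme without compound and 100% = no enzyme blank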
Platelet DG rel: inhibitors of platelet dense granule secretion, primary screen, cell-based, MLPCN, human platelets; inhibition, %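 (compounds screened at 7.5 µM in platelet-rich plasma)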; human platelet-rich plasma, SFLLRN dense granule ATP release, luminescence; 300,000 tested, 0.22% active;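 active = mean replicate score, as percent of positive control, at or above 50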
Active calls of the source: *; nt = not tested or not shown; ! = a repeat was not active.

SMILES	Thrombin inh	hK5 inh	Wee1 degr inh	FXIIa inh 1536	FXIa inh	Platelet DG rel
O=c1[nH]c(=S)n(C2CC2)c(O)c1/C=N/Nc1cccc2ccccc12	-2	-66	8.9*	11	14	12
Cc1ccsc1C(=O)C1CCCN(Cc2cnc(N)nc2)C1 (stereo not drawn)	6	5	9.6*	9	8	2
CC(NCc1ccc(Cl)cc1)C(O)c1ccccc1 (stereo not drawn)	-2	-1	8.9*	0	2	2
Cc1ccc(S(=O)(=O)CC(=O)c2cc(C)c(OC(=O)N(C)C)c(C)c2)cc1	-18	-4	3	8	-1	0
Cc1nn(C2CCOC(C)(C)C2)c2c1C(c1ccc3c(c1)OCO3)SCC(=O)N2 (stereo not drawn)	-4	-10	11*	-1	-12	-1
COc1ccc2c(c1)NP(=S)(Oc1ccccc1)N2 (stereo not drawn)	-8	-15	0	4	1	-14
CN1CCC(c2c[nH]c3ccccc23)C1 (stereo not drawn)	-1	0	0	8	-1	1
COc1cccc(N=Nc2c(O)[nH]c(=S)[nH]c2=O)c1	-3	-8	2	16	7	6
CCN1C[C@]2(COC)CC[C@H](O)[C@@]34C5C[C@H]6[C@H](O)C5[C@](O)(C[C@H]6OC)[C@@H]([C@H](OC)C23)[C@@H]14 (stereo partly drawn)	nt	nt	nt	nt	nt	-1
COc1ccc(/C=N/N=C(/N)N[N+](=O)[O-])c(OC)c1	5	-4	-1	15	3	121*
O=[N+]([O-])/C=C1\NCCN1Cc1ccc(Cl)nc1	-9	-2	9.6*!	9	0	3
CC1CC(NC(=O)C2C3CCC(O3)C2C(=O)O)CC(C)(C)C1 (stereo not drawn)	-4	-5	1	46*	23	1
CCCC1C(C#N)=C(N)Oc2c1c(=O)oc1ccccc21 (stereo not drawn)	0	-7	-2	19	12	-3
CN(C)CP(=O)(Nc1ccccc1)N(C)C (stereo not drawn)	27	67*	0	19	5	-13
Cc1cc(N(CCCl)CCCl)ccc1/C=N/N=C(\N)c1cnccn1	nt	nt	nt	nt	nt	-5
COc1ccc(C(=O)C(Cc2ccccc2)N(C)C)cc1 (stereo not drawn)	1	-9	0	16	2	11
CCCC(=O)N(C)C1=Nc2ccc(Cl)cc2C(c2ccccc2)=[N+]([O-])C1	-3	-2	-2	7	-2	-2
O=[N+]([O-])NC1=NCN(Cc2ccco2)CN1Cc1ccco1	-7	-25	1	5	4	-6
CN1CCc2c(C#N)c(Cl)nc(Cl)c2C1	32	4	0	20	11	-1
CCCC(C)C1C(C#N)=C(N)Oc2c1c(=O)oc1ccccc21 (stereo not drawn)	10	68*	2	26	16	2
O=c1[nH]c(=S)n(C2CC2)c(O)c1/C=N/Nc1ccccc1	4	-11	2	21	12	2
C/C=C(\C)C(=O)OC1C(C)=C2C(C1OC(=O)CCCCC)C(C)(OC(C)=O)CC(OC(=O)CCC)C1(O)C2OC(=O)C1(C)O (stereo not drawn)	-4	0	nt	8	1	-1
Cc1cc(C(=O)CS(=O)(=O)c2ccccc2)cc(C)c1OC(=O)N(C)C	-13	-3	10*	5	-5	-4
O=c1c2ccccc2[nH]c(=S)n1-c1cccnc1	-1	0	9.7*	5	4	-5
C=C(C)CSc1nnc([C@@H](N)Cc2ccccc2)o1	6	-2	1	7	8	0
SMILES	Thrombin inh	hK5 inh	Wee1 degr inh	FXIIa inh 1536	FXIa inh	Platelet DG rel
CN(C)C(=O)CSc1nnc([C@@H](N)Cc2ccccc2)o1	61*	23	0	61*	13	-4
COc1ccc(N=Nc2c(O)[nH]c(=S)[nH]c2=O)cc1	2	2	9.8*	5	4	-2
Cc1ccsc1C(=O)C1CCCN(Cc2cnn(C(C)C)c2)C1 (stereo not drawn)	-9	2	0	8	-1	-2
Cc1ccc(/C=C2/C(=O)NC(=O)N(C)C2=O)cc1	-7	-17	8.9*	3	-6	0
CN1C(=O)NC(=O)/C(=C/c2ccc(C(=O)O)cc2)C1=O	-3	-1	-1	4	-4	2
N/C(=N\N=C/c1ccc(-c2ccc(O)c(C(=O)O)c2)o1)N[N+](=O)[O-]	-2	-21	2	7	-2	8
CN(C)C(Cc1ccccc1)C(=O)c1ccc(-c2ccccc2)cc1 (stereo not drawn)	17	98*	0	13	11	2
C[C@]12CCC(=O)C=C1CCC1C2CC[C@@]2(C)C1CC[C@@]2(O)CC#N (stereo partly drawn)	16	62*	-2	17	9	nt
CCNc1cc(N2CCNCC2)ccc1[N+](=O)[O-]	34	28	3	28	68*	2
Cc1ccccc1NC(=O)CCl	50*	-5	-2	13	1	-2
CCOC(=O)C1(c2ccccc2)CCN(CC(=O)Nc2cccc3ccccc23)CC1	2	-22	-2	11	21	-16
CC1C(OC(=O)CCC(=O)NC(C)(C)CO)O[C@H]2OC3(C)CC[C@H]4[C@H](C)CCC1C24OO3 (stereo partly drawn)	nt	nt	nt	nt	nt	5
Cc1ccc(-c2nn(Cc3ccccc3)cc2C=O)cc1	-9	-15	9.1*	4	-6	-2
CN(CC1COc2ccccc2O1)c1nc(-c2cccnc2)nc2ccccc12 (stereo not drawn)	17	53*	1	10	11	-3
CSCCC(N=Cc1c(O)n(-c2ccc(F)cc2)c(=O)[nH]c1=O)C(=O)OC(C)(C)C (stereo not drawn)	-4	26	-1	5	0	-1
CC(=O)c1ccccc1NC(=O)C1C2CCC(O2)C1C(=O)O (stereo not drawn)	1	-21	0	14	3	-1
CC1CCCC(C)N1/N=C/c1c[nH]c2ccc(Br)cc12 (stereo not drawn)	18	45*	1	19	1	8
CCOC(=O)C1(c2ccccc2)CCN(Cc2cccc(C(=O)O)c2)CC1	20	44*	-3	19	12	3
